Results from ChEMBL document CHEMBL1667809, “Synthesis and in vitro antibacterial activity of 7-(3-alkoxyimino-5-amino/methylaminopiperidin-1-yl)fluoroquinolone derivatives” (Bioorg Med Chem Lett, 2011).
≈ marks a conversion by molar mass, not a printed value.

Experiments:
[1] = tested on: Staphylococcus aureus; assay: Antibacterial activity against methicillin-resistant Staphylococcus aureus 10-05 after 18 to 24 hrs by agar dilution method; format: functional
Method in brief: (§1)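 Agar dilution on Petri dishes, each inoculated with 10⁴ cfu. Plates incubated at 35 °C for 18–24 h. MIC taken as the lowest test-compound concentration giving no visible growth on the plate. Reference drugs gemifloxacin, ciprofloxacin and levofloxacin run alongside for comparison.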

[2] = tested on: Escherichia coli; assay: Antibacterial activity against Escherichia coli 10-02 after 18 to 24 hrs by agar dilution method; format: functional
Method in brief: (§2)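 Agar dilution on Petri dishes, each inoculated with 10⁴ cfu of the strain and incubated at 35 °C for 18–24 h. MIC read as the lowest compound concentration giving no visible growth on the plate.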

[3] = tested on: Klebsiella pneumoniae; assay: Antibacterial activity against Klebsiella pneumoniae 10-1 after 18 to 24 hrs by agar dilution method; format: functional; method in brief: as §2
[4] = tested on: Staphylococcus aureus; assay: Antibacterial activity against methicillin-sensitive Staphylococcus aureus 10-04 after 18 to 24 hrs by agar dilution method; format: functional; method in brief: as §2
[5] = tested on: Staphylococcus aureus; assay: Antibacterial activity against Staphylococcus aureus ATCC 25923 after 18 to 24 hrs by agar dilution method; format: functional; method in brief: as §2
[6] = tested on: Pseudomonas aeruginosa; assay: Antibacterial activity against Pseudomonas aeruginosa ATCC 27853 after 18 to 24 hrs by agar dilution method; format: functional; method in brief: as §2
[7] = tested on: Pseudomonas aeruginosa; assay: Antibacterial activity against Pseudomonas aeruginosa 10-1 after 18 to 24 hrs by agar dilution method; format: functional; method in brief: as §2
[8] = Cytotoxicity against african green monkey Vero cells after 24 hrs; format: cell-based; conditions: chlorocebus sabaeus
Method in brief: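 Vero cells exposed to graded compound concentrations for 24 h, then viability assessed; CC₅₀ derived from the viability data.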

[9] = tested on: Streptococcus pyogenes; assay: Antibacterial activity against Streptococcus hemolyticus 1002 after 18 to 24 hrs by agar dilution method; format: functional; method in brief: as §2
[10] = tested on: Streptococcus pneumoniae; assay: Antibacterial activity against Streptococcus pneumoniae 1001 after 18 to 24 hrs by agar dilution method; format: functional; method in brief: as §2
[11] = tested on: Staphylococcus epidermidis; assay: Antibacterial activity against methicillin-resistant Staphylococcus epidermidis 10-5 after 18 to 24 hrs by agar dilution method; format: functional; method in brief: as §1
[12] = tested on: Escherichia coli; assay: Antibacterial activity against Escherichia coli ATCC 25922 after 18 to 24 hrs by agar dilution method; format: functional; method in brief: as §2
[13] = tested on: Staphylococcus epidermidis; assay: Antibacterial activity against methicillin-sensitive Staphylococcus epidermidis 10-4 after 18 to 24 hrs by agar dilution method; format: functional; method in brief: as §2
[14] = tested on: Staphylococcus aureus; assay: Ratio of compound MIC to LVFX MIC for methicillin-sensitive Staphylococcus aureus 10-04; format: functional
[15] = tested on: Staphylococcus epidermidis; assay: Ratio of compound MIC to GMFX MIC for methicillin-resistant Staphylococcus epidermidis 10-5; format: functional
[16] = tested on: Staphylococcus epidermidis; assay: Ratio of compound MIC to LVFX MIC for methicillin-resistant Staphylococcus epidermidis 10-5; format: functional
[17] = tested on: Staphylococcus aureus; assay: Ratio of compound MIC to CPFX MIC for methicillin-sensitive Staphylococcus aureus 10-04; format: functional
[18] = tested on: Staphylococcus aureus; assay: Ratio of compound MIC to GMFX MIC for methicillin-sensitive Staphylococcus aureus 10-04; format: functional
[19] = tested on: Staphylococcus epidermidis; assay: Ratio of compound MIC to CPFX MIC for methicillin-resistant Staphylococcus epidermidis 10-5; format: functional

`CO/N=C1\CC(N)CN(c2nc3c(cc2F)c(=O)c(C(=O)O)cn3C2CC2)C1` (stereo not given) gave an MIC [1] of 128 mg/L (≈ 329 µM), an MIC [2] of 0.25 mg/L (≈ 0.642 µM) and an MIC [3] of 128 mg/L (≈ 329 µM). It also gave an MIC [4] of 8 mg/L (≈ 20.5 µM), an MIC [5] of 4 mg/L (≈ 10.3 µM) and an MIC [6] of 128 mg/L (≈ 329 µM). For the same compound, the MIC [7] was 128 mg/L (≈ 329 µM), the CC50 at 24 h [8] was 822 µM and the MIC [9] was 128 mg/L (≈ 329 µM). It also gave an MIC [10] of 4 mg/L (≈ 10.3 µM), an MIC [11] of 16 mg/L (≈ 41.1 µM) and an MIC [12] of 0.25 mg/L (≈ 0.642 µM). For the same compound, the MIC [13] was 2 mg/L (≈ 5.14 µM).

`CCO/N=C1\CC(N)CN(c2nc3c(cc2F)c(=O)c(C(=O)O)cn3C2CC2)C1` (stereo not given) showed an MIC [1] of 16 mg/L (≈ 39.7 µM), an MIC [2] of 0.5 mg/L (≈ 1.24 µM) and an MIC [3] of 128 mg/L (≈ 317 µM). It also gave an MIC [4] of 2 mg/L (≈ 4.96 µM), an MIC [5] of 4 mg/L (≈ 9.92 µM) and an MIC [6] of 128 mg/L (≈ 317 µM). It also gave an MIC [7] of 128 mg/L (≈ 317 µM), a CC50 at 24 h [8] of 967 µM and an MIC [9] of 128 mg/L (≈ 317 µM). The MIC [10] was 4 mg/L (≈ 9.92 µM), the MIC [11] was 8 mg/L (≈ 19.8 µM) and the MIC [12] was 0.25 mg/L (≈ 0.62 µM). It also gave an MIC [13] of 4 mg/L (≈ 9.92 µM).

`CNC1C/C(=N\OC)CN(c2nc3c(cc2F)c(=O)c(C(=O)O)cn3C2CC2)C1` (stereo not given) showed an MIC [1] of 128 mg/L (≈ 317 µM), an MIC [2] of 0.25 mg/L (≈ 0.62 µM) and an MIC [3] greater than 128 mg/L. It also gave an MIC [4] of 4 mg/L (≈ 9.92 µM), an MIC [5] of 0.5 mg/L (≈ 1.24 µM) and an MIC [6] of 128 mg/L (≈ 317 µM). The MIC [7] was greater than 128 mg/L, the CC50 at 24 h [8] was 645 µM and the MIC [9] was greater than 128 mg/L. It also gave an MIC [10] of 4 mg/L (≈ 9.92 µM), an MIC [11] of 16 mg/L (≈ 39.7 µM) and an MIC [12] of 0.25 mg/L (≈ 0.62 µM). The MIC [13] was 2 mg/L (≈ 4.96 µM).

Compound `CCO/N=C1\CC(NC)CN(c2nc3c(cc2F)c(=O)c(C(=O)O)cn3C2CC2)C1` (stereo not given) has an MIC [1] of 8 mg/L (≈ 19.2 µM), an MIC [2] of 0.25 mg/L (≈ 0.599 µM) and an MIC [3] greater than 128 mg/L. It also gave an MIC [4] of 4 mg/L (≈ 9.58 µM), an MIC [5] of 2 mg/L (≈ 4.79 µM) and an MIC [6] of 128 mg/L (≈ 307 µM). The MIC [7] was greater than 128 mg/L, the CC50 at 24 h [8] was 731 µM and the MIC [9] was greater than 128 mg/L. For the same compound, the MIC [10] was 4 mg/L (≈ 9.58 µM), the MIC [11] was 16 mg/L (≈ 38.3 µM) and the MIC [12] was 0.25 mg/L (≈ 0.599 µM). It also gave an MIC [13] of 8 mg/L (≈ 19.2 µM).

`CNC1C/C(=N\OC)CN(c2c(F)cc3c(=O)c(C(=O)O)cn(C4CC4)c3c2OC)C1` (stereo not given) showed an MIC [1] of 2 mg/L (≈ 4.62 µM), an MIC [2] of 0.25 mg/L (≈ 0.578 µM) and an MIC [3] of 128 mg/L (≈ 296 µM). For the same compound, the Ratio [14] was 4, the Ratio [15] was 2 and the MIC [4] was 0.5 mg/L (≈ 1.16 µM). The MIC [5] was 0.5 mg/L (≈ 1.16 µM), the Ratio [16] was 2 and the Ratio [17] was 4. It also gave an MIC [6] of 64 mg/L (≈ 148 µM), an MIC [7] of 128 mg/L (≈ 296 µM) and a CC50 at 24 h [8] of 1090 µM. It also gave an MIC [9] of 8 mg/L (≈ 18.5 µM), an MIC [10] of 0.5 mg/L (≈ 1.16 µM) and an MIC [11] of 4 mg/L (≈ 9.25 µM). For the same compound, the MIC [12] was 0.25 mg/L (≈ 0.578 µM), the Ratio [18] was 4 and the MIC [13] was 1 mg/L (≈ 2.31 µM). For the same compound, the Ratio [19] was 4.

Work on `CCO/N=C1\CC(NC)CN(c2c(F)cc3c(=O)c(C(=O)O)cn(C4CC4)c3c2OC)C1` (stereo not given) yielded an MIC [1] of 8 mg/L (≈ 17.9 µM), an MIC [2] of 0.25 mg/L (≈ 0.56 µM) and an MIC [3] of 128 mg/L (≈ 287 µM). The Ratio [14] was 4, the Ratio [15] was 2 and the MIC [4] was 0.5 mg/L (≈ 1.12 µM). It also gave an MIC [5] of 0.5 mg/L (≈ 1.12 µM), a Ratio [16] of 2 and a Ratio [17] of 4. It also gave an MIC [6] of 128 mg/L (≈ 287 µM), an MIC [7] of 128 mg/L (≈ 287 µM) and a CC50 at 24 h [8] of 1520 µM. For the same compound, the MIC [9] was 128 mg/L (≈ 287 µM), the MIC [10] was 1 mg/L (≈ 2.24 µM) and the MIC [11] was 4 mg/L (≈ 8.96 µM). The MIC [12] was 0.25 mg/L (≈ 0.56 µM), the Ratio [18] was 4 and the MIC [13] was 0.25 mg/L (≈ 0.56 µM). For the same compound, the Ratio [19] was 4.

`CO/N=C1\CC(N)CN(c2c(F)cc3c(=O)c(C(=O)O)cn(C4CC4)c3c2F)C1` (stereo not given) showed an MIC [1] of 8 mg/L (≈ 19.7 µM), an MIC [2] of 0.25 mg/L (≈ 0.615 µM) and an MIC [3] of 128 mg/L (≈ 315 µM). For the same compound, the Ratio [14] was 4, the MIC [4] was 0.5 mg/L (≈ 1.23 µM) and the MIC [5] was 0.25 mg/L (≈ 0.615 µM). The Ratio [17] was 4, the MIC [6] was 128 mg/L (≈ 315 µM) and the MIC [7] was 128 mg/L (≈ 315 µM). It also gave a CC50 at 24 h [8] of 739 µM, an MIC [9] of 128 mg/L (≈ 315 µM) and an MIC [10] of 0.25 mg/L (≈ 0.615 µM). The MIC [11] was 8 mg/L (≈ 19.7 µM), the MIC [12] was 0.25 mg/L (≈ 0.615 µM) and the Ratio [18] was 4. For the same compound, the MIC [13] was 4 mg/L (≈ 9.84 µM).

`CCO/N=C1\CC(N)CN(c2c(F)cc3c(=O)c(C(=O)O)cn(C4CC4)c3c2F)C1` (stereo not given) showed an MIC [1] of 4 mg/L (≈ 9.51 µM), an MIC [2] of 0.25 mg/L (≈ 0.595 µM) and an MIC [3] of 64 mg/L (≈ 152 µM). For the same compound, the Ratio [14] was 4, the Ratio [15] was 2 and the MIC [4] was 0.5 mg/L (≈ 1.19 µM). It also gave an MIC [5] of 0.25 mg/L (≈ 0.595 µM), a Ratio [16] of 2 and a Ratio [17] of 4. It also gave an MIC [6] of 8 mg/L (≈ 19 µM), an MIC [7] greater than 128 mg/L and a CC50 at 24 h [8] of 1320 µM. It also gave an MIC [9] of 64 mg/L (≈ 152 µM), an MIC [10] of 0.25 mg/L (≈ 0.595 µM) and an MIC [11] of 4 mg/L (≈ 9.51 µM). For the same compound, the MIC [12] was 0.25 mg/L (≈ 0.595 µM), the Ratio [18] was 4 and the MIC [13] was 0.5 mg/L (≈ 1.19 µM). The Ratio [19] was 4.

Work on `CNC1C/C(=N\OC)CN(c2c(F)cc3c(=O)c(C(=O)O)cn(C4CC4)c3c2F)C1` (stereo not given) yielded an MIC [1] of 8 mg/L (≈ 19 µM), an MIC [2] of 0.25 mg/L (≈ 0.595 µM) and an MIC [3] of 128 mg/L (≈ 304 µM). The Ratio [15] was 2, the MIC [4] was 2 mg/L (≈ 4.76 µM) and the MIC [5] was 0.25 mg/L (≈ 0.595 µM). For the same compound, the Ratio [16] was 2, the MIC [6] was 8 mg/L (≈ 19 µM) and the MIC [7] was 128 mg/L (≈ 304 µM). For the same compound, the CC50 at 24 h [8] was 1020 µM, the MIC [9] was 8 mg/L (≈ 19 µM) and the MIC [10] was 1 mg/L (≈ 2.38 µM). The MIC [11] was 2 mg/L (≈ 4.76 µM), the MIC [12] was 0.25 mg/L (≈ 0.595 µM) and the MIC [13] was 2 mg/L (≈ 4.76 µM).
